High-throughput results from PubChem.
DENV2 CPE rescue – inhibitors of DENV2 cytopathic effect. 350,000 compounds, 1.7% hits. DENV2-infected cells, cytopathic effect rescue, plate reader. CPE inhibition, % at 9.99 µM; in the data active = CPE inhibition above about 20%, passing the limit was not always enough; inconclusive = no clear call, values can overlap the other calls; tested in BHK-21 cells;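 also: 0% = median of neutral control wells and 100% = median of positive control wells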
E-sel inducer – E-selectin induction on HUVECs; activation, % at 7.58 µM; HUVEC E-selectin immunofluorescence imaging; normalized: neutral wells 0, TNF-alpha wells 100; 260,000 compounds, 0.37% hits;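 active = mean E-selectin-positive cell signal at least 10% of the positive control, reached in at least 60% of replicates, without over 20% cell loss; inconclusive = no rule given, readout overlaps actives, possibly toxicity-flagged; inactive = the rest, including those meeting only one limit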
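Assay system: HUVEC, human umbilical vein endothelial cells / Amount: 3,000 HUVEC/well / Controls: TNF-alpha positive control, DMSO neutral control / Compound dosing: single concentration / Medium: EGM-2 over gelatin coat / Evaluation: percent E-selectin-positive cells / Signal: immunofluorescence imaging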
SIRT5 block – inhibitors of human sirtuin-5 desuccinylase. Q9NXA8. Purified SirT5, succinyl-peptide AMC, trypsin-coupled fluorescence. inhibition, % at 15 µM. 330,000 compounds, 1.1% hits. AID 652115; in the data active = inhibition above about 15%; inconclusive = no clear call, values can overlap the other calls
Target sequence (Q9NXA8 whole entry, looked up): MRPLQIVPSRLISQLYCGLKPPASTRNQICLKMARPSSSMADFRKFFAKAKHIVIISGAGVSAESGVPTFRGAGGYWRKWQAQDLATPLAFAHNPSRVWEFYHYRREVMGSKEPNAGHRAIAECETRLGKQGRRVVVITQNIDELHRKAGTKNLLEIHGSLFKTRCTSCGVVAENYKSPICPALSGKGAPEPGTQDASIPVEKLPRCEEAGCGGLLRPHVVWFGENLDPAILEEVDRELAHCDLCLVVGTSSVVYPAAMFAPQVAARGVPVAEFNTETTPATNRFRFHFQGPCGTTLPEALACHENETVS
Numbers without * were called inactive. An excerpt weighted towards active compounds, which were near 2.9% of everything screened.

For S=C1NC2(CCCCC2)N=C1c1ccccc1 the results were E-sel inducer -1.2.
For C/C=C/C=C\C(=O)Nc1cccc(C2=NOC3(C2)C[C@@H](C(N)=O)N(C(=O)/C(C)=C/C)C3)c1 (some centres not stated) the results were E-sel inducer 0.0.
`CN(C)C(=O)c1ccc(-c2ccc([C@H]3[C@@H](CO)N4CCCCN(CCC(F)(F)F)C[C@@H]34)cc2)cc1` gave DENV2 CPE rescue 14.6, E-sel inducer 0.3 and SIRT5 block -12.0.
COc1cc(C(=O)NC(C)c2cc(C)ccc2C)ccc1OCC(=O)N1CCOCC1 (configuration not stated) was read as DENV2 CPE rescue 0.6, E-sel inducer 144.3* and SIRT5 block -1.3.
O=C1c2ccccc2C(=O)N1CC(=O)N1c2ccccc2Sc2ccccc21 was read as DENV2 CPE rescue 0.5 and SIRT5 block -2.1.
`C[C@H](CO)N1C[C@H](C)[C@H](CN(C)S(=O)(=O)c2ccccc2)OCCCC[C@H](C)Oc2ccc(NS(=O)(=O)c3ccc(Cl)cc3)cc2C1=O` gave DENV2 CPE rescue inconclusive, E-sel inducer -0.1 and SIRT5 block 15.1*.
O=S(=O)(Nc1ncccn1)c1ccc(NC(=S)N2CCN(c3cccc(C(F)(F)F)c3)CC2)cc1 was read as DENV2 CPE rescue -4.0, E-sel inducer 0.4 and SIRT5 block 2.5.
CSc1ccc(CN2CCC(Cc3ccccc3)CC2)cc1 was read as DENV2 CPE rescue 1.0, E-sel inducer 3.8 and SIRT5 block -2.7.
C[C@@H]1CN([C@H](C)CO)C(=O)c2cc(C#CC3CC3)cnc2O[C@H]1CN(C)C(=O)Nc1ccccc1 was read as DENV2 CPE rescue 31.3*, E-sel inducer 0.7 and SIRT5 block 4.2.
Screening Cc1cccc(Nc2nc3ccccc3n3nnnc23)c1 returned DENV2 CPE rescue -3.0 and SIRT5 block -2.1.
Cc1cc(-c2onc(C)c2C(=O)Oc2ccc(Cl)cc2)no1 was read as DENV2 CPE rescue 72.6* and SIRT5 block 0.8.
CCc1cc(C(=O)NNC(=S)NC2CCCCC2)cs1 was read as DENV2 CPE rescue -0.4, E-sel inducer -0.6 and SIRT5 block 3.8.
`CC(C)[C@H]1COCc2cn(nn2)CC[C@@H](Cc2ccccc2)C(=O)N1` gave DENV2 CPE rescue 15.0, E-sel inducer -0.1 and SIRT5 block -0.6.
`O=C(CC1C(=O)NCCN1CCCc1ccccc1)NCCc1ccccc1Cl` (configuration not stated) gave DENV2 CPE rescue 5.7 and SIRT5 block 15.4*.
`C[C@H](NC(=O)C[C@H]1CC[C@@H]2[C@H](COC[C@H](O)CN2C(=O)Nc2cc(Cl)cc(Cl)c2)O1)c1ccccc1` gave DENV2 CPE rescue -7.8, E-sel inducer 0.0 and SIRT5 block -0.9.
Screening COc1ccc(S(=O)(=O)N2CCCCN3[C@H](CO)[C@H](c4ccc(-c5cccnc5)cc4)[C@@H]3C2)cc1 returned DENV2 CPE rescue -12.4, E-sel inducer 0.4 and SIRT5 block 3.0.
For COc1cc(OC)cc(-c2c(C#Cc3ccsc3)c3cc(Br)ccc3n2C)c1 the results were DENV2 CPE rescue -7.9, E-sel inducer 0.1 and SIRT5 block -5.0.
C[C@@H]1CN([C@H](C)CO)C(=O)c2cc(NS(=O)(=O)c3cn(C)cn3)ccc2O[C@@H](C)CCCCO[C@H]1CN(C)S(=O)(=O)c1ccc(F)cc1 was read as DENV2 CPE rescue -7.9 and SIRT5 block 8.2.
Screening O=C(NCC[C@H]1CC[C@H](NS(=O)(=O)c2ccc(F)cc2)[C@H](CO)O1)c1ccc2c(c1)OCO2 returned DENV2 CPE rescue -1.6, E-sel inducer 0.3 and SIRT5 block -0.1.
`CC(C)NC(=O)Nc1ccc2c(c1)C(=O)N([C@H](C)CO)C[C@@H](C)[C@H](CN(C)C(=O)Nc1ccc(C(F)(F)F)cc1)OCCCC[C@@H](C)O2` gave DENV2 CPE rescue 49.8*, E-sel inducer 0.0 and SIRT5 block 6.0.
Cc1coc2cc3oc(=O)c(CCC(=O)NCCCn4ccnc4)c(C)c3cc12 was read as DENV2 CPE rescue -12.3 and SIRT5 block -3.6.
For CCCOc1ccc(N/C=C/C(=O)c2ccc(OC)c(OC)c2)cc1 the results were DENV2 CPE rescue inconclusive and SIRT5 block 16.7*.
CCCNC(=O)c1cc2c(c(-c3cccc(-c4cccc(OC)c4)c3)n1)[C@H](CCO)N([S@@](=O)C(C)(C)C)C2 was read as DENV2 CPE rescue -1.1, E-sel inducer 0.0 and SIRT5 block 17.8*.
`CC/C(=C\C1CCCCC1)C(NP(=O)(c1ccccc1)c1ccccc1)c1ccccc1` (configuration not stated) gave DENV2 CPE rescue -1.1, E-sel inducer -0.2 and SIRT5 block 21.7*.
`C[C@@H]1CN([C@@H](C)CO)C(=O)c2cccc(NC(=O)c3cnccn3)c2O[C@H]1CN(C)Cc1ccc2c(c1)OCO2` gave DENV2 CPE rescue -11.2, E-sel inducer 3.7 and SIRT5 block -0.2.
Screening CCOc1cc(C(=O)NCc2ccccc2)ccc1OCC(=O)N1CCOCC1 returned E-sel inducer 3.5 and SIRT5 block 1.4.
For S=C(NCc1ccccc1)N1CCn2cccc2C1c1ccncc1 (configuration not stated) the results were DENV2 CPE rescue -5.4 and SIRT5 block -1.2.
Screening CN(C)c1cc(Nc2ccc(O)cc2)c([N+](=O)[O-])c2nonc12 returned E-sel inducer -0.4 and SIRT5 block -2.4.
CCOC(=O)c1cc([N+](=O)[O-])sc1NC(=O)c1ccc(S(=O)(=O)N2CC3(C)CC2CC(C)(C)C3)cc1 (configuration not stated) was read as DENV2 CPE rescue 30.1* and SIRT5 block -2.4.
Screening CCOc1ccc(S(=O)(=O)N2CCOCC2)cc1NC(=O)CSCC(=O)Nc1ccc(C)cc1 returned DENV2 CPE rescue inconclusive, E-sel inducer 0.9 and SIRT5 block -1.2.
`Cc1ccccc1-c1ccc(C2[C@@H]3CN(C(=O)C4CCOCC4)C[C@H]2N3)cc1` (some centres not stated) gave DENV2 CPE rescue -5.4, E-sel inducer 0.0 and SIRT5 block -2.2.
C(=N\Nc1nncn1/N=C/c1ccco1)/c1ccco1 was read as DENV2 CPE rescue -3.6, E-sel inducer -0.3 and SIRT5 block 1.5.
`Cc1nc(-c2cccs2)sc1C(=O)NN` gave DENV2 CPE rescue -0.4 and E-sel inducer 0.2.
`COc1ccccc1CCNC(=O)/C(=C/c1cccnc1)NC(=O)c1ccccc1` gave DENV2 CPE rescue -5.5, E-sel inducer 52.1* and SIRT5 block -5.0.
Screening COc1ccc([C@H]2CC(=O)C[C@@H](CCn3cc(-c4cccnc4)nn3)O2)cc1 returned DENV2 CPE rescue -6.0, E-sel inducer -4.3 and SIRT5 block 33.3*.
For C[C@@H]1CN([C@H](C)CO)C(=O)Cc2cc(NC(=O)Nc3ccc(C(F)(F)F)cc3)ccc2O[C@@H]1CN(C)C(=O)Nc1ccc(C(F)(F)F)cc1 the results were DENV2 CPE rescue -10.3, E-sel inducer 1.7 and SIRT5 block 1.1.
`O=C(N[C@H](C(=O)N1CCC[C@H]1C(=O)NC1CCCC1)c1ccccc1)c1ccccc1` gave DENV2 CPE rescue -2.5, E-sel inducer inconclusive and SIRT5 block 1.2.
`O=C(c1cc(COc2ccc(F)cc2F)on1)N1CC[C@@H]2CCCC[C@H]2C1` gave DENV2 CPE rescue -1.6, E-sel inducer -0.6 and SIRT5 block -3.1.
`CCCn1c(N)c(Br)c(=O)[nH]c1=O` gave DENV2 CPE rescue inconclusive and SIRT5 block 0.0.
`Cc1nc2[nH]c(=S)[nH]c(=O)c2nc1C` gave DENV2 CPE rescue -0.3, E-sel inducer 0.6 and SIRT5 block -2.5.
